Results from PMC8456861 (Transplant International, 2021).
Entries after “also recorded” stand apart in the source; their conditions may differ. Where two headings read alike, the source gives them in different places.

Key:
[1] = tested on: CYP3A4/CYP3A5‐dependent metabolism; assay type: in vivo, patients (kidney transplant recipients with late ABMR); settings: for C0/D ratio: week 12, median [IQR]
CYP2C19 and CYP3A4 = assay: Pantoprazole pharmacokinetics; assay type: in vivo, patients (kidney transplant recipients with late ABMR)
Procedure, shortened: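 20 mg pantoprazole given as an i.v. bolus on day 0, week 12 and week 52. At day 0 and week 12, dosing preceded study injection. EDTA blood was drawn pre-dose and 1, 2, 3, 4, 5 and 6 h after dosing, spun at 2000 g for 10 min at 4°C and stored at −80 °C. Plasma levels measured by HPLC-MS/MS. Noncompartmental Cmax, AUC0-last, AUC0-inf and T1/2 reported as median (IQR); Wilcoxon/Mann–Whitney tests.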

CYP enzymes = settings: critically ill patients; cited from earlier work
[2] = earlier studies; cited from earlier work
CYP3A4/CYP3A5 = assay type: in vivo, patients (kidney transplant recipients with late ABMR); settings: human, whole blood, C0 level; for C0 at 12 week: week 12, median [IQR]
CYP3A4 [3] = settings: patients with rheumatoid arthritis; cited from earlier work
[4] = tested on: late antibody‐mediated rejection (ABMR); settings: cited from earlier work
C‐reactive protein (CRP) = assay: High‐sensitive CRP under clazakizumab; assay type: in vivo, patients (kidney transplant recipients with late ABMR); settings: clazakizumab 25 mg s.c. 4‐weekly
Procedure, shortened: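 Serum high-sensitivity CRP measured by latex particle-enhanced immunoturbidimetric assay on an automated analyser (functional sensitivity 0.03 mg/dl). Randomised double-blind design: clazakizumab 25 mg s.c. or 0.9% saline placebo every 4 weeks to week 12, then open clazakizumab 4-weekly to week 52. Data given as median (IQR).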

Liver parameters = assay type: in vivo, patients (kidney transplant recipients with late ABMR); settings: ALAT, AST, CHE
CYP3A4 [5] = settings: 19 patients with active rheumatoid arthritis; cited from earlier work
[6] = Clazakizumab arm (n = 10), median (IQR)
[7] = Placebo arm (clazakizumab in part B), median (IQR)
[8] = Placebo arm (n = 10), median (IQR)

CO[C@H]1C[C@@H]2CC[C@@H](C)[C@@](O)(O2)C(=O)C(=O)N2CCCC[C@H]2C(=O)O[C@H]([C@H](C)C[C@@H]2CC[C@@H](OCCO)[C@H](OC)C2)CC(=O)[C@H](C)/C=C(\C)[C@@H](O)[C@@H](OC)C(=O)[C@H](C)C[C@H](C)/C=C/C=C/C=C/1C [everolimus]
decrease in C0/D ratio ([1]; single patient, individual course over the study): approximately 50%

COc1ccnc(C[S+]([O-])c2nc3ccc(OC(F)F)cc3[nH]2)c1OC (centres unmarked) [pantoprazole]
Percent change from day 0 to week 12, AUC0‐inf (CYP2C19 and CYP3A4; [6]): 4.0 (−6.4‐80.3) Percent | Percent change from day 0 to week 12, T1/2 (CYP2C19 and CYP3A4; [6]): 18.4 (−0.4–23.2) Percent | Percent change from day 0 to week 52, AUC0‐inf (CYP2C19 and CYP3A4; Clazakizumab arm, median (IQR)): 52.3 (−5.6–64.1) Percent | Percent change from day 0 to week 52, AUC0‐last (CYP2C19 and CYP3A4; Clazakizumab arm, median (IQR)): 41.9 (0.4–84.5) Percent | Percent change from day 0 to week 52, Cmax (CYP2C19 and CYP3A4; Clazakizumab arm, median (IQR)): 22.5 (1.6‐37.8) Percent | Percent change from day 0 to week 52, T1/2 (CYP2C19 and CYP3A4; Clazakizumab arm, median (IQR)): 8.8 (−9.7‐56.8) Percent | Percent change from day 0 to week 52, AUC0‐inf (CYP2C19 and CYP3A4; [7]): 0.72 (−42.7–64.0) Percent | Percent change from day 0 to week 52, AUC0‐last (CYP2C19 and CYP3A4; [7]): 13.6 (−47.2–50.5) Percent | Percent change from day 0 to week 12, AUC0‐inf (CYP2C19 and CYP3A4; [8]): 13.8 (−17.7‐27.8) Percent | Percent change from day 0 to week 12, AUC0‐last (CYP2C19 and CYP3A4; [8]): 15.6 (−18.7‐31.1) Percent | Percent change from day 0 to week 12, Cmax (CYP2C19 and CYP3A4; [8]): 5.7 (−10.7‐41.3) Percent | Percent change from day 0 to week 12, T1/2 (CYP2C19 and CYP3A4; [8]): 0.2 (−14.4‐21.5) Percent | Percent change from day 0 to week 12, AUC0‐inf (CYP2C19 and CYP3A4; Total (n = 20), median (IQR)): 11.6 (−11.7‐31.4) Percent | Percent change from day 0 to week 12, AUC0‐last (CYP2C19 and CYP3A4; Total (n = 20), median (IQR)): 10.4 (−8.0‐27.8) Percent | Percent change from day 0 to week 12, Cmax (CYP2C19 and CYP3A4; Total (n = 20), median (IQR)): 2.1 (−12.2‐26.3) Percent | Percent change from day 0 to week 12, T1/2 (CYP2C19 and CYP3A4; Total (n = 20), median (IQR)): 5.9 (−4.5–23.2) Percent | Percent change from day 0 to week 52, AUC0‐inf (CYP2C19 and CYP3A4; Total, median (IQR)): 31.9 (−22.5–64.0) Percent | Percent change from day 0 to week 52, AUC0‐last (CYP2C19 and CYP3A4; Total, median (IQR)): 25.3 (−15.9–51.7) Percent | Percent change from day 0 to week 52, Cmax (CYP2C19 and CYP3A4; Total, median (IQR)): 5.5 (−22.1‐33.6) Percent | Cmax (CYP2C19 and CYP3A4; human, plasma, iv, 20 mg, Cmax, 20 mg i.v., day 0, Total (n = 20), median (IQR)): 1490 ng/mL | half-life (CYP2C19 and CYP3A4; human, plasma, iv, 20 mg, T1/2, 20 mg i.v., day 0, Total (n = 20), median (IQR)): 1.08 h | half‐life, fold longer than in this study's patients / healthy volunteers (CYP enzymes): approximately 5 fold | half‐life [2]: generally less than two hours | time to complete absorption [2]: about 12 hours

C=CC[C@@H]1/C=C(\C)C[C@H](C)C[C@H](OC)[C@H]2O[C@@](O)(C(=O)C(=O)N3CCCC[C@H]3C(=O)O[C@H](/C(C)=C/[C@@H]3CC[C@@H](O)[C@H](OC)C3)[C@H](C)[C@@H](O)CC1=O)[C@H](C)C[C@@H]2OC [tacrolimus]
C0 at 12 week (CYP3A4/CYP3A5; clazakizumab arm (n = 6)): 7 ng/mL | C0 at 12 week (CYP3A4/CYP3A5; placebo arm (n = 7)): 6.4 ng/mL | concentration at 0 day (CYP3A4/CYP3A5; baseline, Clazakizumab arm, median (IQR)): 5.6 ng/mL | C0/D ratio ([1]; clazakizumab arm (n = 6)): 2.15 [1.13–4.35] ng/ml/mg | C0/D ratio ([1]; placebo arm (n = 7)): 2.0 [0.73–2.03] ng/ml/mg

tocilizumab: anti‐IL‐6R antibody
effect on CYP activity and simvastatin metabolism (CYP3A4 [3]): restored diminished CYP activity and substantially enhanced the metabolism of simvastatin

B1: clazakizumab: monoclonal anti‐IL‐6 antibody (Vitaeris Inc.), 25 mg subcutaneously at 4‐weekly intervals (antibody, chains of the INN, looked up, V domains shown)
VH: EVQLVESGGGLVQPGGSLRLSCAASGFSLSNYYVTWVRQAPGKGLEWVGIIYGSDETAYATSAIGRFTISRDNSKNTLYLQMNSLRAEDTAVYYCARDDSSDWDAKFNLWGQGTLVTVSS
VL: AIQMTQSPSSLSASVGDRVTITCQASQSINNELSWYQQKPGKAPKLLIYRASTLASGVPSRFSGSGSGTDFTLTISSLQPDDFATYYCQQGYSLRNIDNAFGGGTKVEIK
impact on pantoprazole pharmacokinetics / CYP‐dependent drug metabolism (CYP2C19 and CYP3A4; IL‐6 blockade up to 52 weeks): no clinically meaningful impact; also recorded: did not enhance CYP‐dependent drug metabolism | effect on DSA ([4]; after 3 months): significant reduction of DSA | effect on ABMR activity (microcirculation inflammation, molecular ABMR scores) ([4]; after prolonged treatment): modulation of ABMR activity | effect on progression of graft dysfunction ([4]; over a period of a year): significantly halted the progression of graft dysfunction | effect on CRP levels (C‐reactive protein (CRP)): suppressed to undetectable levels; also recorded: virtually complete reduction | effect on liver parameters (Liver parameters): no meaningful effect

B2: sarilumab: anti‐IL‐6R antibody (antibody, chains of the INN, looked up, V domains shown)
VH: EVQLVESGGGLVQPGRSLRLSCAASRFTFDDYAMHWVRQAPGKGLEWVSGISWNSGRIGYADSVKGRFTISRDNAENSLFLQMNGLRAEDTALYYCAKGRDSFDIWGQGTMVTVSS
VL: DIQMTQSPSSVSASVGDRVTITCRASQGISSWLAWYQQKPGKAPKLLIYGASSLESGVPSRFSGSGSGTDFTLTISSLQPEDFASYYCQQANSFPYTFGQGTKLEIK
effect on altered simvastatin exposure (CYP3A4 [5]): fully reversed
